Results taken from ChEMBL document CHEMBL1909519, “L-Proline anchored multicomponent synthesis of novel pyrido[2,3-a]carbazoles; investigation of in vitro antimicrobial, antioxidant, cytotoxicity and structure activity relationship studies” (Eur J Med Chem, 2011).
Values after ≈ are worked out from the molar mass of the structure shown.

Experiments:
Escherichia coli [1] = experiment: Antibacterial activity against Escherichia coli at 50 ug/ml after 24 hrs by agar disk diffusion assay; assay type: functional; conditions: read-out: DIZ
Outline: (§1)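 Gram-negative clinical isolates (PSG Hospital, Coimbatore) tested by agar well diffusion on nutrient agar. Compounds dissolved in DMSO at 0 (control), 25, 50, 75, 100; DMSO was the negative control and ciprofloxacin ([…]) the positive control. Incubation 37 ± 2 °C for 24 h, then inhibition zone diameter measured in mm.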

Klebsiella pneumoniae [2] = experiment: Antibacterial activity against Klebsiella pneumoniae at 50 ug/ml after 24 hrs by agar disk diffusion assay; assay type: functional; conditions: read-out: DIZ; outline: as §1
HCT-15 [3] = experiment: Cytotoxicity against human HCT15 cells up to 50 ug/ml after 48 hrs by SRB assay; assay type: functional, cell-based
Outline: (§2)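 Cells in RPMI-1640 with 10% heat-inactivated FBS, 1 mM NaHCO3, 2 mM L-glutamine, 37 °C, 5% CO2; seeded (B16F10 5 × 10⁴ cells/mL, others 1 × 10⁵ cells/mL), 24 h, then compounds in DMSO at 1.56–50 for 48 h, triplicate wells. TCA fixation, SRB staining 30 min, tris extraction, OD 520 nm; IC50 by linear regression, mean ± SD of three independent experiments; cisplatin positive control.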

[4] = Cytotoxicity against human SK-MEL-12 cells up to 50 ug/ml after 48 hrs by SRB assay; assay type: functional, cell-based; outline: as §2
Candida albicans [5] = experiment: Antifungal activity against Candida albicans after 48 hrs by agar disk diffusion assay; assay type: functional
Outline: (§3)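 Fungal isolates (PSG Hospital, Coimbatore) grown on Sabouraud dextrose agar; agar well diffusion with compounds in DMSO at 0 (control), 25, 50, 75, 100. DMSO negative control, fluconazole ([…]) positive control. Plates held 28 ± 2 °C for 48 h; zone of inhibition diameter recorded in mm.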

Candida albicans [6] = experiment: Antifungal activity against Candida albicans at 50 ug/ml after 48 hrs by agar disk diffusion assay; assay type: functional; conditions: read-out: DIZ; outline: as §3
Staphylococcus aureus [7] = experiment: Antibacterial activity against Staphylococcus aureus at 50 ug/ml after 24 hrs by agar disk diffusion assay; assay type: functional; conditions: read-out: DIZ
Outline: (§4)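 Agar well diffusion on nutrient agar against Gram-positive clinical isolates (PSG Hospital, Coimbatore). Compounds in DMSO tested at 0 (control), 25, 50, 75, 100; DMSO as solvent and negative control; ciprofloxacin ([…]) as positive control. Plates incubated 37 ± 2 °C, 24 h; zone of inhibition diameter read in mm.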

Aspergillus niger [8] = experiment: Antifungal activity against Aspergillus niger after 48 hrs by agar disk diffusion assay; assay type: functional; outline: as §3
Escherichia coli [9] = experiment: Antibacterial activity against Escherichia coli after 24 hrs by agar disk diffusion assay; assay type: functional; outline: as §1
Klebsiella pneumoniae [10] = experiment: Antibacterial activity against Klebsiella pneumoniae after 24 hrs by agar disk diffusion assay; assay type: functional; outline: as §1
B16-F10 [11] = experiment: Cytotoxicity against mouse B16F10 cells up to 50 ug/ml after 48 hrs by SRB assay; assay type: functional, cell-based; outline: as §2
Aspergillus niger [12] = experiment: Antifungal activity against Aspergillus niger at 50 ug/ml after 48 hrs by agar disk diffusion assay; assay type: functional; conditions: read-out: DIZ; outline: as §3
SK-OV-3 = experiment: Cytotoxicity against human SKOV3 cells up to 50 ug/ml after 48 hrs by SRB assay; assay type: functional, cell-based; outline: as §2
A549 [13] = experiment: Cytotoxicity against human A549 cells up to 50 ug/ml after 48 hrs by SRB assay; assay type: functional, cell-based; outline: as §2
Enterococcus faecalis [14] = experiment: Antibacterial activity against Enterococcus faecalis at 50 ug/ml after 24 hrs by agar disk diffusion assay; assay type: functional; conditions: read-out: DIZ; outline: as §4
Staphylococcus aureus [15] = experiment: Antibacterial activity against Staphylococcus aureus after 24 hrs by agar disk diffusion assay; assay type: functional; outline: as §4
Enterococcus faecalis [16] = experiment: Antibacterial activity against Enterococcus faecalis after 24 hrs by agar disk diffusion assay; assay type: functional; outline: as §4
B16-F10 [17] = experiment: Cytotoxicity against mouse B16F10 cells after 48 hrs by SRB assay; assay type: functional, cell-based; conditions: B16-F10, 48 h; outline: as §2
Staphylococcus aureus [18] = experiment: Antibacterial activity against Staphylococcus aureus at 100 ug/ml after 24 hrs by agar disk diffusion assay; assay type: functional; conditions: read-out: DIZ; outline: as §4
[19] = system: Radical scavenging activity; experiment: Antioxidant activity assessed as DPPH radical scavenging activity after 30 mins by micro plate reader; assay type: functional
Outline: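 DPPH assay: various compound concentrations brought to volume with ethanol, mixed with 0.1 mM ethanolic DPPH alongside vitamin C standard; shaken 30 min at 24 °C, absorbance read at 517 nm; concentration giving 50% decrease determined.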

HCT-15 [20] = experiment: Cytotoxicity against human HCT15 cells after 48 hrs by SRB assay; assay type: functional, cell-based; conditions: HCT-15, 48 h; outline: as §2
Enterococcus faecalis [21] = experiment: Antibacterial activity against Enterococcus faecalis at 100 ug/ml after 24 hrs by agar disk diffusion assay; assay type: functional; conditions: read-out: DIZ; outline: as §4
Klebsiella pneumoniae [22] = experiment: Antibacterial activity against Klebsiella pneumoniae at 100 ug/ml after 24 hrs by agar disk diffusion assay; assay type: functional; conditions: read-out: DIZ; outline: as §1
A549 [23] = experiment: Cytotoxicity against human A549 cells after 48 hrs by SRB assay; assay type: functional, cell-based; conditions: A549, 48 h; outline: as §2
Candida albicans [24] = experiment: Antifungal activity against Candida albicans at 100 ug/ml after 48 hrs by agar disk diffusion assay; assay type: functional; conditions: read-out: DIZ; outline: as §3
Aspergillus niger [25] = experiment: Antifungal activity against Aspergillus niger at 100 ug/ml after 48 hrs by agar disk diffusion assay; assay type: functional; conditions: read-out: DIZ; outline: as §3
Escherichia coli [26] = experiment: Antibacterial activity against Escherichia coli at 100 ug/ml after 24 hrs by agar disk diffusion assay; assay type: functional; conditions: read-out: DIZ; outline: as §1
Klebsiella pneumoniae [27] = experiment: Antibacterial activity against Klebsiella pneumoniae at 25 ug/ml after 24 hrs by agar disk diffusion assay; assay type: functional; conditions: read-out: DIZ; outline: as §1
Aspergillus niger [28] = experiment: Antifungal activity against Aspergillus niger at 25 ug/ml after 48 hrs by agar disk diffusion assay; assay type: functional; conditions: read-out: DIZ; outline: as §3
Candida albicans [29] = experiment: Antifungal activity against Candida albicans at 25 ug/ml after 48 hrs by agar disk diffusion assay; assay type: functional; conditions: read-out: DIZ; outline: as §3
Escherichia coli [30] = experiment: Antibacterial activity against Escherichia coli at 25 ug/ml after 24 hrs by agar disk diffusion assay; assay type: functional; conditions: read-out: DIZ; outline: as §1
Staphylococcus aureus [31] = experiment: Antibacterial activity against Staphylococcus aureus at 25 ug/ml after 24 hrs by agar disk diffusion assay; assay type: functional; conditions: read-out: DIZ; outline: as §4
B16-F10 [32] = experiment: Ratio of cisplatin IC50 to compound IC50 for mouse B16F10; assay type: functional
Enterococcus faecalis [33] = experiment: Antibacterial activity against Enterococcus faecalis at 25 ug/ml after 24 hrs by agar disk diffusion assay; assay type: functional; conditions: read-out: DIZ; outline: as §4
[34] = Cytotoxicity against human SK-MEL-12 cells after 48 hrs by SRB assay; assay type: functional, cell-based; outline: as §2

MIC (Candida albicans [5]) [µg/mL]	MIC (Aspergillus niger [8]) [µg/mL]	MIC (Escherichia coli [9]) [µg/mL]	MIC (Klebsiella pneumoniae [10]) [µg/mL]	MIC (Staphylococcus aureus [15]) [µg/mL]	MIC (Enterococcus faecalis [16]) [µg/mL]	IC50 [19] [µg/mL]	Structure (SMILES)	zone of inhibition at 50 µg/mL (Escherichia coli [1]) [mm]	zone of inhibition at 50 µg/mL (Klebsiella pneumoniae [2]) [mm]	IC50 [4]	zone of inhibition at 50 µg/mL (Candida albicans [6]) [mm]	zone of inhibition at 50 µg/mL (Staphylococcus aureus [7]) [mm]	zone of inhibition at 50 µg/mL (Aspergillus niger [12]) [mm]	IC50 (SK-OV-3)	zone of inhibition at 50 µg/mL (Enterococcus faecalis [14]) [mm]	IC50 (B16-F10 [17]) [µg/mL]	IC50 (HCT-15 [20]) [µg/mL]	IC50 (A549 [23]) [µg/mL]	other results
> 100	> 100	50 (≈ 113 µM)	50 (≈ 113 µM)	50 (≈ 113 µM)	50 (≈ 113 µM)	–	CCOC(=O)c1c(N)nc2c(c1-c1ccc(N(C)C)cc1)CCc1c-2[nH]c2ccc(C)cc12	19	22	Not Active	5	21	7	Not Active	18	–	–	–	IC50 (HCT-15 [3]): Not Active; IC50 (B16-F10 [11]): Not Active; IC50 (A549 [13]): Not Active
> 100	> 100	100 (≈ 285 µM)	100 (≈ 285 µM)	100 (≈ 285 µM)	100 (≈ 285 µM)	205.5 (≈ 586 µM)	Cc1ccc2[nH]c3c(c2c1)CCc1c-3nc(N)c(C#N)c1-c1ccccc1	–	–	Not Active	–	–	–	Not Active	–	47.6 (≈ 136 µM)	44.9 (≈ 128 µM)	49.2 (≈ 141 µM)	zone of inhibition at 100 µg/mL (Staphylococcus aureus [18]): 12 mm; zone of inhibition at 100 µg/mL (Enterococcus faecalis [21]): 14 mm; zone of inhibition at 100 µg/mL (Klebsiella pneumoniae [22]): 15 mm; zone of inhibition at 100 µg/mL (Candida albicans [24]): 3 mm; zone of inhibition at 100 µg/mL (Aspergillus niger [25]): 4 mm; zone of inhibition at 100 µg/mL (Escherichia coli [26]): 16 mm
–	–	–	–	–	–	45.94 (≈ 261 µM)	O=C1O[C@H]([C@@H](O)CO)C(O)=C1O [ASCORBIC ACID]	–	–	–	–	–	–	–	–	–	–	–	–
> 100	> 100	25 (≈ 58.2 µM)	25 (≈ 58.2 µM)	25 (≈ 58.2 µM)	25 (≈ 58.2 µM)	140.21 (≈ 327 µM)	Cc1ccc2[nH]c3c(c2c1)CCc1c-3nc(N)c(C#N)c1-c1ccc(Br)cc1	–	–	Not Active	–	–	–	Not Active	–	2.84 (≈ 6.62 µM)	11 (≈ 25.7 µM)	35 (≈ 81.5 µM)	zone of inhibition at 25 µg/mL (Klebsiella pneumoniae [27]): 25 mm; zone of inhibition at 25 µg/mL (Aspergillus niger [28]): 6 mm; zone of inhibition at 25 µg/mL (Candida albicans [29]): 7 mm; zone of inhibition at 25 µg/mL (Escherichia coli [30]): 22 mm; zone of inhibition at 25 µg/mL (Staphylococcus aureus [31]): 24 mm; Ratio IC50 (B16-F10 [32]): 2; zone of inhibition at 25 µg/mL (Enterococcus faecalis [33]): 23 mm
> 100	> 100	50 (≈ 125 µM)	50 (≈ 125 µM)	50 (≈ 125 µM)	50 (≈ 125 µM)	210.34 (≈ 528 µM)	CCOC(=O)c1c(N)nc2c(c1-c1cccnc1)CCc1c-2[nH]c2ccc(C)cc12	20	21	–	9	19	4	Not Active	17	29.4 (≈ 73.8 µM)	33.8 (≈ 84.8 µM)	43.7 (≈ 110 µM)	IC50 [34]: 24.9 µg/mL (≈ 62.5 µM)
